# bIAP inh = intestinal alkaline phosphatase (bovine) inhibition | AID 1019 | purified bovine IAP, CDP-star luminescence, 30 min | inhibition, % at 20 µM | 190,000 tested, under 10 active;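 active = over 50% inhibition of intestinal alkaline phosphatase at 20 µM in the single-dose screen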
#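 test system = bovine IAP enzyme | medium = DEA buffer 100 mM, pH 9.8, with MgCl2 1.0 mM, ZnCl2 0.02 mM | detection = luminescence | dosing = single compound dose of 20 µM, 2% DMSO final | incubation = 30 min reaction at room temperature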
# hIAP activ = increases human intestinal alkaline phosphatase activity; activation factor at 10 µM; AID 2524; 0.16% of 330,000 active; purified human IAP, CDP-Star luminescence, 30 min; stronger effect = higher value; 1 = vehicle-only enzyme, 0 = enzyme-free background; P09923;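 active = activation factor of the enzyme at least 2-fold when tested at 20 µM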
# Target sequence (P09923 whole entry, looked up): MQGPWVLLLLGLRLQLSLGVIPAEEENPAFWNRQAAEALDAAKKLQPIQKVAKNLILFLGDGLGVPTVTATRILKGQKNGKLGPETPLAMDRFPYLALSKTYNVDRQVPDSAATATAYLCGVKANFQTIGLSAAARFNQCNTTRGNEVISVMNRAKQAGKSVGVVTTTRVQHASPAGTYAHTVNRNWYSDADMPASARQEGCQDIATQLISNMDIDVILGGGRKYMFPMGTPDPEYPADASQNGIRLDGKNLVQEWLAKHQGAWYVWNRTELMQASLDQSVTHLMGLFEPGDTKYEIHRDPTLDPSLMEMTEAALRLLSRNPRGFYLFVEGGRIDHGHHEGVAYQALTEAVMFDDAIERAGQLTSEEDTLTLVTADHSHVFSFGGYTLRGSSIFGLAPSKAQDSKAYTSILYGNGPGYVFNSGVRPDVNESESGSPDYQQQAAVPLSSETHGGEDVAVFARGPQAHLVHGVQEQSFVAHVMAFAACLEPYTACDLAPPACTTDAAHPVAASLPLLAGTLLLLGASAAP
# hIAP inh = blocks human intestinal alkaline phosphatase; inhibition, % at 10 µM; purified IAP, CDP-Star luminescence, 30 min; 0.12% of 330,000 active; AID 2544;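 active = inhibition reaching a set limit with compound at 10 µM in the primary screen, cut at about 35% in these data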;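 note: plate controls were DMSO wells with enzyme for no effect and no-enzyme buffer wells for full effect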
# mIAP act = mouse IAP activation; muIAP, CDP-Star luminescence, 30 min; stronger effect = higher value; 1 = vehicle-only enzyme signal, 0 = enzyme-free wells; activation factor at 10 µM; 0.24% of 330,000 active; AID 2805;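 active = activation factor of at least 2 at 20 µM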
#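 System: mouse IAP enzyme. Reagent: CDP-Star chemiluminescent phosphatase substrate. Benchmarks: DMSO wells, no-enzyme wells. Times: 30 min enzyme-substrate-compound incubation at room temperature. Detection: luminescence from enzymatic CDP-Star hydrolysis. Doses: test compounds delivered from DMSO solution.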
# bIAP activator = increases bovine intestinal alkaline phosphatase activity | AID 1016 | purified bovine IAP, CDP-star luminescence, 30 min; stronger effect = higher value; fold of DMSO-control signal, blank-subtracted | 0.17% of 200,000 active | activation factor at 20 µM;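 active = activation factor of 2 or more at 20 µM, a signal rise over negative controls twice the positive control's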
# mIAP inh = blocks mouse intestinal alkaline phosphatase | purified mouse IAP, CDP-Star luminescence, 30 min | inhibition, % at 10 µM | 0.2% of 330,000 active | AID 2806;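 active = inhibition of at least 40% at 10 µM in the primary screen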;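 note: plate controls were DMSO with enzyme for no effect and no enzyme wells for full effect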
# Starred values were filed as active, the others as inactive; i = inactive; · = no result given. This is a sample that favours compounds with a hit; in the whole collection about 0.79% have one here.
SMILES,bIAP inh,hIAP activ,hIAP inh,mIAP act,bIAP activator,mIAP inh
CCOc1ccccc1NC(=O)c1cccc(NC(=O)CC(c2ccccc2)c2ccccc2)c1,-6,0.96,4,2*,1.1,-102
CSc1ccccc1NC(=O)Nc1cccc(Cl)c1,6,0.91,9,2.1*,0.9,-113
Cc1ccccc1NC(=S)NCc1ccc2c(c1)cc(C)n2C,7,0.91,9,1.3,0.9,-27
CCCCCCN1CC(=O)N2[C@@H](Cc3c([nH]c4ccccc34)C2(C)C)C1=O,·,0.97,3,1,·,-2
COc1ccc(NC(=O)N(C)C[C@H]2Oc3ccc(NC(=O)NC(C)C)cc3C(=O)N([C@H](C)CO)C[C@@H]2C)cc1,·,1.2,-19,1.1,·,-13
Cc1ccc(O)c(/C=N/NC(=O)C2=NNC(c3ccccc3)(c3ccccc3)C2)c1,-6,·,·,·,1.1,·
Cc1ccc(-n2c(C)cc(C3N=C(N)Nc4nc5ccccc5n43)c2C)c(C)c1 (stereo not given),i,1.2,-18,1.8,7*,-84
Cc1nn(C)c(C)c1NC(=O)Nc1ccc(Cl)c(Cl)c1,2,1.1,-10,2.1*,1,-114
CCOC(=O)c1c(NC(=O)CN2CCCCC2)sc2c1CCC(C=O)=C2Cl,8,0.92,8,0.51,0.9,49*
CC(=O)C1=C(C)NC(SCC(=O)c2ccc(Cl)c(Cl)c2)=C(C#N)C1c1ccco1 (stereo not given),3,0.65,35*,0.8,1,20
NC1=NC2(CCN(Cc3ccccc3)CC2)n2c(nc3ccccc32)N1,-255,1.1,-5,0.91,3.5*,10
COc1cccc(-c2nnc(-c3ccccc3[N+](=O)[O-])o2)c1,·,1.1,-8,0.98,·,2
CCc1ccc(N=Nc2ccc(O)c3[nH]cnc23)cc1,·,1.3,-33,0.6,·,40*
CCCCNC(=O)NNC(=O)c1ccco1,-9,1.1,-5,1.1,1.1,-7
COc1ccc(CNC(=S)Nc2ccc(F)c(Cl)c2)cc1,10,1.3,-28,2.6*,0.9,-162
Cc1cccc2cc(/C=N/NC(=O)c3ccccc3O)c(Cl)nc12,2,0.9,10,0.86,1,14
Cc1ccc(-c2c(C(=O)N/N=C/C3CC=CCC3)nnn2-c2nonc2N)cc1 (stereo not given),·,1.3,-28,0.95,·,5
CCn1cc(CN2CCC(C(=O)Nc3cccc(-c4cccc(OC)c4)c3)CC2)cn1,·,1.1,-13,1,·,-1
COc1ccccc1NC(=O)Nc1ccc(-n2ccc(C(F)(F)F)n2)cc1,·,1,-4,1.5,·,-46
CN=C1N(C)C[C@@H]2[C@@H]3C(=O)N(Cc4ccccc4)C(=O)[C@@H]3[C@](Cc3ccccc3)(C(=O)OC)N12,·,·,·,1.1,·,-18
Cc1ccc(/C=N/Nc2ncnc3nc[nH]c23)cc1,·,2.2*,-117,0.88,·,12
COc1ccc(OC)c(C(=O)NC(CC(N)=O)c2ccc(NCc3ccc(F)c(F)c3)c([N+](=O)[O-])c2)c1 (stereo not given),·,0.92,8,0.52,·,48*
CC(/C=C/c1ccccc1)=N\Nc1nc2c(c(=O)[nH]c(=O)n2C)n1CCO,·,0.88,12,0.91,·,9
Cc1ccc(N2C(=O)CS/C2=C(\C(Cl)=C(Cl)Cl)[N+](=O)[O-])cc1,22,1.2,-18,0.58,0.8,42*
COc1ccc(N=c2scc(-c3ccc(S(=O)(=O)N4CCOCC4)cc3)n2CCCO)cc1,7,·,·,·,0.9,·
SMILES,bIAP inh,hIAP activ,hIAP inh,mIAP act,bIAP activator,mIAP inh
CC(C)(C)c1ccc(NC(=O)Nc2ccc(F)cc2)cc1,1,1,0,2.2*,1,-119
CCOC(=O)c1ccc(NC(=S)NC(=O)C2CCCC2)cc1,·,0.92,8,0.99,·,0
CN(C)CCCNS(=O)(=O)c1ccc(N2CCC(c3ccc(Cl)cc3)=N2)cc1,-125,1.2,-18,1.9,2.2*,-89
CCCC(=O)OCCNc1cc(Sc2nc3ccccc3[nH]2)c2nonc2c1[N+](=O)[O-],-251,0.88,12,0.88,3.5*,12
O=C(NCc1ccncc1)c1cn(-c2ccccc2)nc1-c1cccnc1,-31,0.93,7,1.2,1.3,-22
CC(NC(=S)NCCc1ccccc1)C(c1cccs1)N1CCN(Cc2ccccc2)CC1 (stereo not given),·,1.1,-12,5.3*,0.3,-430
Cc1cc(C)n(-c2nc(NCCC(C)C)c3c4c(sc3n2)COC(C)(C)C4)n1,-141,·,·,·,2.4*,·
COc1cc(C(=O)Nc2nc3ccccc3[nH]2)ccc1OC(F)F,·,1.2,-20,1,·,0
CSCc1nc2sc(C(=O)Nc3nc(C)cs3)c(C)c2c(=O)[nH]1,-12,0.92,8,0.58,1.1,42*
COc1ccc(NC(=O)CCNS(=O)(=O)c2ccc(Br)s2)cc1,-9,0.92,8,1.1,1.1,-7
COc1cccc(NC(=S)NC(=O)/C=C/c2ccco2)c1,·,1,0,0.8,·,20
Cc1ccc(-n2ncc3c(NNC(=O)c4ccco4)ncnc32)c(C)c1,-46,3*,-198,1,1.5,-2
CCCCNc1nc(Cl)nc(Nc2ccc(C)cc2)n1,·,0.99,1,1,·,-3
Cc1noc(C)c1NC(=O)N(C)C[C@H]1Oc2ccc(NC(=O)Nc3ccc(C(F)(F)F)cc3)cc2C(=O)N([C@H](C)CO)C[C@@H]1C,·,1.1,-10,2.5*,·,-155
C=CCOc1ccc(CN(C)C(=O)c2ccc(CNS(=O)(=O)c3ccc(C)c(C)c3)cc2)cc1,·,1,-4,1.2,·,-23
CCOC(=O)c1ccc2c(c1)C1C=CCC1C(C(=O)O)N2 (stereo not given),18,1,-3,0.45,0.8,55*
Cc1ccc(NC(=O)Nc2ccc(F)cc2)cc1Cl,9,1,-4,2*,0.9,-103
COc1ccc(NC(=S)NNC(=O)CCn2cc([N+](=O)[O-])cn2)cc1,-31,2.1*,-106,0.94,1.3,6
FC(F)Oc1ccc(NC(=S)NC2CCCCCCC2)cc1,·,1.1,-13,2.6*,·,-164
CCS(=O)(=O)N1CCC(C(=O)Nc2cccc(F)c2)CC1,·,1.1,-6,0.89,·,11
S=C(NCc1ccccc1)Nc1ccc(Cl)cc1,12,0.91,9,1.7,0.9,-72
O=C(Nc1ccc(Cl)c(Cl)c1)O/N=C/c1ccncc1,-17,1,-4,2.4*,1.2,-142
CC(C)c1ccc(NC(=S)NC2CCCCCC2)cc1,1,1.3,-26,3.2*,1,-224

# Bioassay records from PubChem BioAssay.
